ChEMBL document CHEMBL1154716, “Synthesis of some new S-triazine based chalcones and their derivatives as potent antimicrobial agents” (2010)
≈ marks a conversion by molar mass, not a printed value. Calls of active or inactive are those of the source. No cut-off for these calls is given here.

Tests used:
[1] = test system: Bacillus cereus; assay: Antimicrobial activity against Bacillus cereus at 10 ug/disk after 24 hrs by disk diffusion assay; format: functional
How it was run: (§1)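 Disc diffusion on 4 mm filter discs. Bacteria are grown overnight in LB at 28 C, then adjusted in saline to 1.0 × 10^5 cfu/ml. The suspension is mixed into top agar over peptone agar plates. Plates are incubated 24 h at 28 C, and growth-inhibition zone diameter is measured. Streptomycin and ampicillin controls are applied from a 1 mg/ml stock. Tests are done in duplicate.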

[2] = test system: Escherichia coli; assay: Antimicrobial activity against Escherichia coli after 24 hrs by microdilution technique; format: functional
How it was run: (§2)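 Broth microdilution in LB medium. Inoculum is 1.0 × 10^4 cfu per well, from a saline-adjusted suspension of 1.0 × 10^5 cfu/ml. Compounds are dissolved in DMSO. Incubated 24 h at 28 C. MIC is the lowest concentration with no visible growth under a binocular microscope. MBC is read by subculture into fresh broth for 72 h, with no growth taken as 99.5% kill. OD is read at 655 nm.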

[3] = test system: Micrococcus flavus; assay: Antimicrobial activity against Micrococcus flavus at 1 umol/spot after 18 hrs by TLC-bioautographic method; format: functional
How it was run: (§3)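 TLC bioautography. Samples are spotted on silica gel TLC plates, then sprayed with bacteria (1.0 × 10^5 cfu/ml) in tryptic soy broth. Plates are incubated 18 h at 37 C and sprayed with 3% aqueous p-iodonitrotetrazolium violet. After a further 3 h, growth is stopped with 70% EtOH. White zones on a pink background are scored as inhibition-zone diameter with standard errors.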

[4] = test system: Enterobacter cloacae; assay: Antimicrobial activity against Enterobacter cloacae at 1 umol/disk after 24 hrs by disk diffusion assay; format: functional; how it was run: as §1
[5] = test system: Pseudomonas aeruginosa; assay: Antimicrobial activity against Pseudomonas aeruginosa at 1 umol/spot after 18 hrs by TLC-bioautographic method; format: functional; how it was run: as §3
[6] = test system: Salmonella typhimurium; assay: Antimicrobial activity against Salmonella Typhimurium at 1 umol/disk after 24 hrs by disk diffusion assay; format: functional, organism-based; conditions: Salmonella enterica subsp. enterica serovar Typhimurium; how it was run: as §1
[7] = test system: Pseudomonas aeruginosa; assay: Antimicrobial activity against Pseudomonas aeruginosa at 10 ug/disk after 24 hrs by disk diffusion assay; format: functional; how it was run: as §1
[8] = test system: Salmonella typhimurium; assay: Antimicrobial activity against Salmonella Typhimurium after 24 hrs by microdilution technique; format: functional, Salmonella enterica subsp. enterica serovar Typhimurium; conditions: Salmonella enterica; how it was run: as §2
[9] = test system: Bacillus cereus; assay: Antimicrobial activity against Bacillus cereus at 1 umol/disk after 24 hrs by disk diffusion assay; format: functional; how it was run: as §1
[10] = test system: Enterobacter cloacae; assay: Antimicrobial activity against Enterobacter cloacae at 10 ug/disk after 24 hrs by disk diffusion assay; format: functional; how it was run: as §1
[11] = test system: Listeria monocytogenes; assay: Antimicrobial activity against Listeria monocytogenes after 24 hrs by microdilution technique; format: functional; how it was run: as §2
[12] = test system: Enterobacter cloacae; assay: Antimicrobial activity against Enterobacter cloacae at 1 umol/spot after 18 hrs by TLC-bioautographic method; format: functional; how it was run: as §3
[13] = test system: Bacillus cereus; assay: Antimicrobial activity against Bacillus cereus after 24 hrs by microdilution technique; format: functional; how it was run: as §2
[14] = test system: Micrococcus flavus; assay: Antimicrobial activity against Micrococcus flavus after 24 hrs by microdilution technique; format: functional; how it was run: as §2
[15] = test system: Listeria monocytogenes; assay: Antimicrobial activity against Listeria monocytogenes at 1 umol/spot after 18 hrs by TLC-bioautographic method; format: functional; how it was run: as §3
[16] = test system: Staphylococcus aureus; assay: Antimicrobial activity against Staphylococcus aureus after 24 hrs by microdilution technique; format: functional; how it was run: as §2
[17] = test system: Staphylococcus aureus; assay: Antimicrobial activity against Staphylococcus aureus at 1 umol/spot after 18 hrs by TLC-bioautographic method; format: functional; how it was run: as §3
[18] = test system: Micrococcus flavus; assay: Antimicrobial activity against Micrococcus flavus at 1 umol/disk after 24 hrs by disk diffusion assay; format: functional; how it was run: as §1
[19] = test system: Pseudomonas aeruginosa; assay: Antimicrobial activity against Pseudomonas aeruginosa after 24 hrs by microdilution technique; format: functional; how it was run: as §2
[20] = test system: Enterobacter cloacae; assay: Antimicrobial activity against Enterobacter cloacae after 24 hrs by microdilution technique; format: functional; how it was run: as §2
[21] = test system: Staphylococcus aureus; assay: Antimicrobial activity against Staphylococcus aureus at 1 umol/disk after 24 hrs by disk diffusion assay; format: functional; how it was run: as §1
[22] = test system: Micrococcus flavus; assay: Antimicrobial activity against Micrococcus flavus at 10 ug/disk after 24 hrs by disk diffusion assay; format: functional; how it was run: as §1
[23] = test system: Pseudomonas aeruginosa; assay: Antimicrobial activity against Pseudomonas aeruginosa at 1 umol/disk after 24 hrs by disk diffusion assay; format: functional; how it was run: as §1
[24] = test system: Staphylococcus aureus; assay: Antimicrobial activity against Staphylococcus aureus at 10 ug/disk after 24 hrs by disk diffusion assay; format: functional; how it was run: as §1
[25] = test system: Listeria monocytogenes; assay: Antimicrobial activity against Listeria monocytogenes at 1 umol/disk after 24 hrs by disk diffusion assay; format: functional; how it was run: as §1
[26] = test system: Salmonella typhimurium; assay: Antimicrobial activity against Salmonella Typhimurium at 1 umol/spot after 18 hrs by TLC-bioautographic method; format: functional; conditions: Salmonella enterica subsp. enterica serovar Typhimurium; how it was run: as §3
[27] = test system: Escherichia coli; assay: Antimicrobial activity against Escherichia coli at 1 umol/spot after 18 hrs by TLC-bioautographic method; format: functional; how it was run: as §3
[28] = test system: Escherichia coli; assay: Antimicrobial activity against Escherichia coli at 1 umol/disk after 24 hrs by disk diffusion assay; format: functional; how it was run: as §1
[29] = test system: Escherichia coli; assay: Antimicrobial activity against Escherichia coli at 10 ug/disk after 24 hrs by disk diffusion assay; format: functional; how it was run: as §1
[30] = test system: Salmonella typhimurium; assay: Antimicrobial activity against Salmonella Typhimurium at 10 ug/disk after 24 hrs by disk diffusion assay; format: functional, organism-based; conditions: Salmonella enterica subsp. enterica serovar Typhimurium; how it was run: as §1
[31] = test system: Listeria monocytogenes; assay: Antimicrobial activity against Listeria monocytogenes at 10 ug/disk after 24 hrs by disk diffusion assay; format: functional; how it was run: as §1
[32] = test system: Bacillus cereus; assay: Antimicrobial activity against Bacillus cereus at 1 umol/spot after 18 hrs by TLC-bioautographic method; format: functional; how it was run: as §3

Row | MIC [2] [µM] | MIC [8] [µM] | MIC [11] [µM] | MIC [13] [µM] | MIC [14] [µM] | SMILES | inhibition zone (IZ) [1] | MBC [2] [µM] | inhibition zone (IZ) [3] | inhibition zone (IZ) [4] | inhibition zone (IZ) [5] | inhibition zone (IZ) [6] | inhibition zone (IZ) [7] | MBC [8] [µM] | inhibition zone (IZ) [9] | inhibition zone (IZ) [10] | MBC [11] [µM] | inhibition zone (IZ) [12] [millimeter] | MBC [13] [µM] | MBC [14] [µM] | inhibition zone (IZ) [15] [millimeter] | further results
1 | 338 (≈ 200 µg/mL) | 676 (≈ 401 µg/mL) | 676 (≈ 401 µg/mL) | 169 (≈ 100 µg/mL) | 338 (≈ 200 µg/mL) | N#Cc1c(-c2ccc([N+](=O)[O-])cc2)cc(-c2ccc(Nc3nc(Nc4ccccc4)nc(Nc4ccccc4)n3)cc2)nc1N | inactive | 676 (≈ 401 µg/mL) | 0.07 millimeter | inactive | 0.09 millimeter | inactive | inactive | 676 (≈ 401 µg/mL) | inactive | inactive | 676 (≈ 401 µg/mL) | 0.09 | 338 (≈ 200 µg/mL) | 676 (≈ 401 µg/mL) | 0.1 | MBC [16]: 676 µM (≈ 401 µg/mL); MIC [16]: 338 µM (≈ 200 µg/mL); inhibition zone (IZ) [17]: inactive; inhibition zone (IZ) [18]: 0.04 millimeter; MBC [19]: 676 µM (≈ 401 µg/mL); MIC [19]: 676 µM (≈ 401 µg/mL); MBC [20]: 338 µM (≈ 200 µg/mL); MIC [20]: 169 µM (≈ 100 µg/mL); inhibition zone (IZ) [21]: inactive; zone of inhibition at 10 µg/disc ([22]; read-out: IZ): 6 mm; inhibition zone (IZ) [23]: inactive; inhibition zone (IZ) [24]: inactive; inhibition zone (IZ) [25]: inactive; inhibition zone (IZ) [26]: inactive; inhibition zone (IZ) [27]: inactive; inhibition zone (IZ) [28]: inactive; inhibition zone (IZ) [29]: inactive; inhibition zone (IZ) [30]: inactive; inhibition zone (IZ) [31]: inactive; inhibition zone (IZ) [32]: inactive
2 | 350 (≈ 200 µg/mL) | 350 (≈ 200 µg/mL) | 700 (≈ 399 µg/mL) | 175 (≈ 99.9 µg/mL) | 175 (≈ 99.9 µg/mL) | COc1ccccc1C1CC(c2ccc(Nc3nc(Nc4ccccc4)nc(Nc4ccccc4)n3)cc2)=NN1C(C)=O (stereo not given) | inactive | 700 (≈ 399 µg/mL) | inactive | inactive | inactive | inactive | inactive | 700 (≈ 399 µg/mL) | inactive | inactive | 700 (≈ 399 µg/mL) | 0.08 | 350 (≈ 200 µg/mL) | 350 (≈ 200 µg/mL) | 0.08 | MBC [16]: 700 µM (≈ 399 µg/mL); MIC [16]: 350 µM (≈ 200 µg/mL); inhibition zone (IZ) [17]: inactive; inhibition zone (IZ) [18]: inactive; MBC [19]: 700 µM (≈ 399 µg/mL); MIC [19]: 350 µM (≈ 200 µg/mL); MBC [20]: 350 µM (≈ 200 µg/mL); MIC [20]: 175 µM (≈ 99.9 µg/mL); inhibition zone (IZ) [21]: inactive; inhibition zone (IZ) [22]: inactive; inhibition zone (IZ) [23]: inactive; inhibition zone (IZ) [24]: inactive; inhibition zone (IZ) [25]: inactive; inhibition zone (IZ) [26]: inactive; inhibition zone (IZ) [27]: inactive; inhibition zone (IZ) [28]: inactive; inhibition zone (IZ) [29]: inactive; inhibition zone (IZ) [30]: inactive; inhibition zone (IZ) [31]: inactive; inhibition zone (IZ) [32]: inactive
